The test system of test [1] is U-87 MG. Put plainly: Antiproliferative activity against human U87MG cells after 72 hrs by sulforhodamine B assay. The test is classed as functional, cell-based, U-87MG ATCC. To be noted: for inhibition: U-87MG ATCC. The method in brief:
(§1)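 Sulforhodamine B assay on glioma (U251, U87-MG) and colorectal (HCT-15, SW620) cancer cells. Cells were exposed to a range of compound concentrations for 72 h, then stained with SRB. IC50 values were derived from the dose–response. Doxorubicin served as positive control.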

The subject of test [2] is U-87 MG. Put plainly: Induction of apoptosis in human U87MG cells assessed as early apoptotic cells at 10 uM after 72 hrs by annexin V-FITC/PI staining-based flow cytometric analysis (reference value: 3.41%). The test is classed as functional, U-87MG ATCC.
For the next test, the system named is SW-620. Put plainly: Antiproliferative activity against human SW620 cells after 72 hrs by sulforhodamine B assay. It counts as functional, cell-based. Conditions: for IC50: SW-620, 72 h. The method in brief:
as §1
On the technique in general: The SRB assay estimates cell density from bound dye.

The test system of another test is Staphylococcus aureus. Put plainly: Antimicrobial activity against Staphylococcus aureus after 5 to 12 hrs by micro broth dilution assay. It counts as functional, organism-based. For orientation: In broth dilution the organism is exposed to a series of concentrations in liquid medium.
In another test the test system is U-251. Put plainly: Antiproliferative activity against human U251 cells after 72 hrs by sulforhodamine B assay. It counts as functional, cell-based. Conditions: for IC50: U-251, 72 h. The method in brief: as §1
Test [3] deals with U-87 MG. Put plainly: Induction of apoptosis in human U87MG cells assessed as total apoptotic cells at 10 uM after 72 hrs by annexin V-FITC/PI staining-based flow cytometric analysis (reference value: 6.64%). It counts as functional, U-87MG ATCC. (A flow cytometer gives signals particle by particle.)
Test [4] relates to U-87 MG. Put plainly: Induction of apoptosis in human U87MG cells assessed as late apoptotic cells at 10 uM after 72 hrs by annexin V-FITC/PI staining-based flow cytometric analysis (reference value: 3.23%). The test is classed as functional, U-87MG ATCC.
Another test concerns Escherichia coli. Put plainly: Antimicrobial activity against Escherichia coli after 5 to 12 hrs by micro broth dilution assay. The test is classed as functional, organism-based.
In test [5] the test system is U-87 MG. Put plainly: Induction of apoptosis in human U87MG cells assessed as necrotic cells at 10 uM after 72 hrs by annexin V-FITC/PI staining-based flow cytometric analysis (reference value: 0.24%). The test is classed as functional, U-87MG ATCC.
Another test concerns HCT-15. Put plainly: Antiproliferative activity against human HCT15 cells after 72 hrs by sulforhodamine B assay. The test is classed as functional, cell-based. To be noted: for IC50: HCT-15, 72 h. The method, boiled down:
as §1

In test [6] the test system is U-87 MG. Put plainly: Induction of apoptosis in human U87MG cells assessed as viable cells at 10 uM after 72 hrs by annexin V-FITC/PI staining-based flow cytometric analysis (reference value: 93.12%). It counts as functional, U-87MG ATCC. To be noted: read-out: Activity.
The subject of test [7] is U-87 MG. Put plainly: Induction of apoptosis in human U87MG cells assessed as viable cells at 20 uM after 72 hrs by annexin V-FITC/PI staining-based flow cytometric analysis (reference value: 93.12%). It counts as functional, U-87MG ATCC. To be noted: read-out: Activity.
For test [8], the system named is U-87 MG. Put plainly: Induction of apoptosis in human U87MG cells assessed as necrotic cells at 20 uM by PI staining. Conditions: U-87MG ATCC. It counts as functional, cell-based. The method, boiled down: (§2)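 U87-MG glioma cells were exposed to compound at 20 µM for 72 h, then double-stained with DAPI and propidium iodide. Cells were viewed by fluorescence microscopy. Condensed bright-blue DAPI nuclei were scored as apoptotic; red PI-stained cells were scored as necrotic.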

The test system of test [9] is U-87 MG. Put plainly: Induction of apoptosis in human U87MG cells assessed as late apoptotic cells at 20 uM after 72 hrs by annexin V-FITC/PI staining-based flow cytometric analysis (reference value: 3.23%). The test is classed as functional, U-87MG ATCC.
For test [10], the system named is U-87 MG. Put plainly: Induction of apoptosis in human U87MG cells assessed as necrotic cells at 20 uM after 72 hrs by annexin V-FITC/PI staining-based flow cytometric analysis (reference value: 0.24%). The test is classed as functional, U-87MG ATCC.
Test [11] relates to U-87 MG. Put plainly: Induction of apoptosis in human U87MG cells assessed as early apoptotic cells at 20 uM after 72 hrs by annexin V-FITC/PI staining-based flow cytometric analysis (reference value: 3.41%). It counts as functional, U-87MG ATCC.
Test [12] deals with U-87 MG. Put plainly: Induction of apoptosis in human U87MG cells assessed as total apoptotic cells at 20 uM after 72 hrs by annexin V-FITC/PI staining-based flow cytometric analysis (reference value: 6.64%). The test is classed as functional, U-87MG ATCC.
The test system of test [13] is U-87 MG. Put plainly: Induction of apoptosis in human U87MG cells assessed as bright blue nuclear pyknosis at 20 uM by DAPI staining. The test is classed as functional, cell-based. Conditions: U-87MG ATCC. The method in brief:
as §2

Test [14] concerns U-87 MG. Put plainly: Induction of apoptosis in human U87MG cells assessed as early apoptotic cells at 40 uM after 72 hrs by annexin V-FITC/PI staining-based flow cytometric analysis (reference value: 3.41%). It counts as functional, U-87MG ATCC.
Test [15] concerns U-87 MG. Put plainly: Induction of apoptosis in human U87MG cells assessed as late apoptotic cells at 40 uM after 72 hrs by annexin V-FITC/PI staining-based flow cytometric analysis (reference value: 3.23%). The test is classed as functional, U-87MG ATCC.
The subject of test [16] is U-87 MG. Put plainly: Induction of apoptosis in human U87MG cells assessed as necrotic cells at 40 uM after 72 hrs by annexin V-FITC/PI staining-based flow cytometric analysis (reference value: […]). It counts as functional, U-87MG ATCC.
In test [17] the test system is U-87 MG. Put plainly: Induction of apoptosis in human U87MG cells assessed as viable cells at 40 uM after 72 hrs by annexin V-FITC/PI staining-based flow cytometric analysis (reference value: 93.12%). The test is classed as functional, U-87MG ATCC. Conditions: read-out: Activity.
Test [18] concerns U-87 MG. Put plainly: Induction of apoptosis in human U87MG cells assessed as total apoptotic cells at 40 uM after 72 hrs by annexin V-FITC/PI staining-based flow cytometric analysis (reference value: 6.64%). The test is classed as functional, U-87MG ATCC.

Calls of active or inactive are those of the source. No cut-off for these calls is given here.

In the case of `COc1cccc2c1C(=O)c1c(O)c3c(c(O)c1C2=O)C[C@@](O)(C(=O)CO)C[C@@H]3O[C@H]1C[C@H](N)[C@H](O)[C@H](C)O1` [DOXORUBICIN], the IC50 – broadly, the midpoint of a concentration-inhibition curve – with U-87 MG [1] turned out to be 930 nM; in the test on SW-620 it was 1330 nM; in the test on U-251, 2200 nM; with HCT-15, 1130 nM. Moreover, the Activity with U-87 MG [2] is given as 20.15%; in the test with U-87 MG [3], 31.17%; in the test with U-87 MG [4], 11.02%; in the test with U-87 MG [5] it was 0.6%. The inhibition entry with Staphylococcus aureus and in the test on Escherichia coli was “inactive” throughout. Besides, the viability at 10 µM with U-87 MG [6] came to 68.2%.

As for `CC[C@H](C)C(=O)Oc1ccc(/C=C/COC(C)=O)cc1OC`, the IC50 with U-87 MG [1] came to 480 nM; in the test on SW-620, 990 nM; with U-251, 12900 nM; in the test on HCT-15 it was 4580 nM. Also, the inhibition entry with U-87 MG [1], in the test on SW-620, with U-251 and in the test on HCT-15 was “Dose-dependent effect” throughout. In addition, in the test with U-87 MG [7], the viability at 20 µM turned out to be 54.5%. The outcome with U-87 MG [8] and in the test on U-87 MG [13] was Active. Besides, the Activity in the test with U-87 MG [9] is given as 36.12%; in the test on U-87 MG [10], 0.37%; with U-87 MG [11], 9.02%; with U-87 MG [12], 45.14%. Also, the inhibition result in the test on Staphylococcus aureus and in the test on Escherichia coli was “inactive” each time.

In the case of `COc1cc(/C=C/COC(C)=O)ccc1OC(C)=O`, the Activity worked out at 21.62% with U-87 MG [14], 35.71% in the test on U-87 MG [15], 0.57% in the test with U-87 MG [16] and 57.33% in the test on U-87 MG [18]. Further, the IC50 came to 1060 nM with U-87 MG [1], 360 nM with SW-620, 9710 nM in the test with U-251 and 3260 nM with HCT-15. Also, the inhibition entry with U-87 MG [1], with SW-620, in the test with U-251 and in the test on HCT-15 was “Dose-dependent effect” in each case. Moreover, the result with U-87 MG [8] and in the test with U-87 MG [13] was Active. Further, in the test on U-87 MG [17], the viability at 40 µM stood at 42.1%. The inhibition result in the test with Staphylococcus aureus and in the test on Escherichia coli was “inactive” throughout.

(Values after ChEMBL document CHEMBL3588768, “Synthesis and bioactivity of tripolinolate A from Tripolium vulgare and its analogs” (Bioorg Med Chem Lett, 2015).)
